Among the data in ChEMBL document CHEMBL4513216, “Probing the Open Global Health Chemical Diversity Library for Multistage-Active Starting Points for Next-Generation Antimalarials” (ACS Infect Dis, 2020) are cytotoxicity values, retold here.

The data set can be described thus: Toxicity liver stage against HepG2, at 10uM. In kind it is cell-based. On the set-up: test concentration 10 uM, cell line HepG2-A16-CD81EGFP. The following applies: human, HepG2-A16-CD81EGFP cells; read-out: INHIBITION
A digest of the protocol:
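Uninfected HepG2-A16-CD81EGFP cells, 3 × 10^3 per well, 1536-well, plated on prespotted compound at 10 μM final, parasite-free screening media added to match infected plates; puromycin 10 μM positive, DMSO 0.5% negative; run in parallel with 48 h PbLuc assay at 37 °C, 5% CO2; viability by CellTiter-Glo luminescence, normalized to controls.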
Consider `CC(C)Oc1cccc(C(=O)C2CCCN(C(=O)c3ccccn3)C2)c1` (centres undefined), for which the cytotoxicity at 10 µM was -7.67%. On to `Cc1noc([C@@H]2C[C@H](NC(=O)Nc3ccccc3)CN2C)n1`, for which the cytotoxicity at 10 µM is -1.89%.

Regarding `Cn1ccc2c(C(=O)N3CC[C@@]4(O)CCCC[C@H]4C3)cccc21`, the cytotoxicity at 10 µM is -42.9%. `COc1ccc(C)cc1-c1csc(N)c1C#N`: the cytotoxicity at 10 µM is -5.18%. With `O=C(CCc1nc2cccnc2[nH]1)Nc1cccnc1`, the cytotoxicity at 10 µM is 2.92%.

Consider `OC(CN1CCOCC1)c1ccc(Br)cc1` (centres undefined), for which the cytotoxicity at 10 µM was -6.58%. As to `Cc1nn(C)cc1-c1cc(C(F)F)nc2sc(C(N)=O)c(N)c12`, the cytotoxicity at 10 µM worked out at 2.6%. In the case of `CCCN1CCC(NC(=O)c2csc(C)c2-c2ccc(C)cc2)CC1` it was -4.14%.

Regarding `CCCc1noc(C2CCCCN2C(=O)CCc2cnn(C)c2)n1` (centres undefined), the cytotoxicity at 10 µM was -1.89%. The figure for `CCOC(=O)C1CCCN(c2nccc(-n3nc(C)cc3C)n2)C1` (centres undefined) is -11%; for `CCn1ncc(CN(C)C(=O)c2cc(C(F)(F)F)n(C)n2)c1C` it is 3.87%; for `Clc1cccc(-n2cnnn2)c1N1CCOCC1` it is 9.43%. In the case of `CCOCc1cccc(S(=O)(=O)N2CCSCC2)c1`, the cytotoxicity at 10 µM turned out to be 1.26%. In the case of `COc1ccc(CC(=O)N2CCN(Cc3ccco3)C[C@@H]2C)cc1` it was 1.42%; in that of `CC(C)N1CCN(C)CC(Cc2cc(N(C)C)ncn2)C1` (centres undefined), 9.25%.

In the case of `CC[C@H](Cn1ncc2ccccc2c1=O)NC(=O)c1cnc(C)cn1`, the cytotoxicity at 10 µM came to 5.98%. On to `CC(=O)N1CCCC1c1nc(N(C)C)ncc1-c1ccccc1` (centres undefined), for which the cytotoxicity at 10 µM was found to be 6.12%. For `CCn1ccc2ccnc(CC3CN(C(=O)c4cnco4)C3)c21`, the cytotoxicity at 10 µM was -6.61%.

Regarding `O=C(CCNc1ccc(Cl)cn1)NCc1ccncc1`, the cytotoxicity at 10 µM was -2.31%. Consider `O=C(Cc1ccc(F)cc1)NCc1ccc(C(=O)O)o1`, for which the cytotoxicity at 10 µM is -8.06%. The figure for `COC(=O)C(NC(=O)c1ccc(NC2CC2)nc1)c1ccccc1` (centres undefined) is -9.88%; for `COC1CCN(C(=O)c2ccc3ncsc3c2)CC1` it is -10.3%; for `NC(=O)CS(=O)(=O)Cc1ccc(F)cc1` it is -3.71%.

For `COc1ccc(CN(C(=O)C2CCOCC2)c2ccncc2)cc1`, the cytotoxicity at 10 µM was found to be 8.5%. Consider `Cn1cnnc1CNC(=O)CCCOc1ccccc1Cl`, for which the cytotoxicity at 10 µM was found to be 3.28%.

Turning to `CC(C(=O)NCC(C)(C)c1ccc2c(c1)OCCO2)n1cncn1` (centres undefined), the cytotoxicity at 10 µM came to 13.8%. In the case of `CC(=O)NCc1ccc(C(=O)N2CCCc3c(F)ccc(C)c32)o1` it was -0.883%. In the case of `COCC(C)NC(=O)N(C)Cc1cc(C)on1` (centres undefined) it was 6.27%. The figure for `O=S(=O)(NCCc1cn2ccccc2n1)N1CCOCC1` is -3.98%. Turning to `COc1ccc(CCNC(=O)c2ccc(=O)n(C)c2)c(Cl)c1`, the cytotoxicity at 10 µM is -10.3%. In the case of `CC(C)n1ccc(C(=O)OCC2CC(=O)N(Cc3ccccc3)C2)n1` (centres undefined), the cytotoxicity at 10 µM was 0.379%.

Take `c1csc(-c2cc(CN3CCN(c4cnccn4)CC3)no2)c1`: the cytotoxicity at 10 µM was -0.523%.

For the compound `CN(C)CCNC(=O)Cc1cccc(I)c1`, the cytotoxicity at 10 µM is -3.23%.

Take `COc1ccnc(N2CCN(C(=O)c3csnn3)CC2)n1`: the cytotoxicity at 10 µM is -0.581%. As for `Cc1cc(C(=O)NCC(c2ccccc2Cl)N2CCOCC2)on1` (centres undefined), the cytotoxicity at 10 µM amounted to 2.62%. The figure for `COCCOCC(=O)N1CCc2cc(Cl)cc(Cl)c2C1` is 1.4%; for `N#Cc1ccc(F)c(CNC(=O)NC(CO)c2ccccc2)c1` (centres undefined) it is 4.16%; for `CCc1nnc(C2Cc3ccccc3CN2Cc2ncc(Cl)n2C)o1` (centres undefined) it is 12.5%. Regarding `O=C(CN1CCCC1CC(=O)c1ccccc1)NCc1ccccn1` (centres undefined), the cytotoxicity at 10 µM came out at 1.39%. In the case of `CN(C)C(=O)C1CCCN1c1ccnc2ccsc12` (centres undefined), the cytotoxicity at 10 µM is -16.8%. The figure for `Cc1cc(CN(C)Cc2ncc(-c3cccs3)o2)no1` is 11%. In the case of `COc1cc(F)ccc1N1CCN(Cc2nnc(C3CC3)o2)CC1`, the cytotoxicity at 10 µM turned out to be 14.8%. Take `Cn1cc(C2CCCN2CCCn2c(=O)oc3ccccc32)cn1` (centres undefined): the cytotoxicity at 10 µM is 5.63%. The figure for `Cn1cc(CNc2cnn(CCO)c2)c(-c2ccncc2)n1` is 1.56%; for `CC(Nc1cccc(Oc2ccc(C#N)cn2)c1)C(=O)NC1CC1` (centres undefined) it is 12.8%; for `Cc1cc(CNC(=O)c2ccc(F)c(COCC3CC3)c2)no1` it is -0.429%. Turning to `O=C(NCCc1csc(N2CCCC2)n1)N(C1CCCC1)C1CC1`, the cytotoxicity at 10 µM amounted to 10.8%. In the case of `O=C(CN1CCCC1Cn1cccn1)NC1CCOCC1` (centres undefined) it was -23.2%; in that of `O=C(COc1cccc2c1CCC2=O)NCc1ccccc1F`, -5.33%. On to `O=C(CCNC(=O)c1ccccc1N1CCOCC1)NC1CCCC1`, for which the cytotoxicity at 10 µM is -17.8%. The figure for `COc1cccc(N2CCN(C(=O)C(O)CC(C)C)CC2=O)c1` (centres undefined) is -14.7%; for `CC(=O)NC1CCN(c2cc(C3CCNCC3)nc(C)n2)C1` (centres undefined) it is -1.92%. In the case of `Cc1cc(C(=O)N2CC[C@@]3(O)CCN(C(=O)N4CCCC4)C[C@H]3C2)no1` it was -6.74%; in that of `CC[C@H]1CN(C(=O)c2cnc(N3CCN(C)CC3)nc2C)CC[C@@]1(C)O`, -4.15%; in that of `CCN(C)S(=O)(=O)NCC1CCCN(Cc2ccccc2F)C1` (centres undefined), -1.22%. The figure for `CCN1CC(C(=O)N2CC(Oc3ccccc3Cl)C2)CCC1=O` (centres undefined) is -8.62%; for `CN1CCC(C)(CN(C)C(=O)c2ccc(CCC(C)(C)O)cc2)C1` (centres undefined) it is -11.2%; for `CCc1cc(C(=O)NCC2CCN(Cc3cccc(C)n3)C2)on1` (centres undefined) it is 7.69%. Regarding `CC(=O)c1cc(CN2C[C@@H](CN3CCCC3)[C@@H](CO)C2)n(C)c1`, the cytotoxicity at 10 µM is 4.92%. The figure for `COc1ccc(-c2ccc(C(=O)N3CCOCC3CC(=O)O)o2)cc1` (centres undefined) is 1.79%. Turning to `CCc1cc(C(=O)N2CC[C@@H](c3ccc4ccccc4c3)[C@H](O)C2)[nH]n1`, the cytotoxicity at 10 µM was 3.46%. As to `CC(C)SCCNC(=O)c1cccc2ccnn12`, the cytotoxicity at 10 µM was -51.6%. On to `COc1cccc(OCC2CCCN(Cc3ccncc3)C2)c1` (centres undefined), for which the cytotoxicity at 10 µM is -7.66%. The figure for `CSCc1noc(CN2CC(Cc3ccccc3)CC2=O)n1` (centres undefined) is -0.404%; for `O=C1OC2(CCNCC2)CN1CC(=O)N1CCCC1c1nccs1` (centres undefined) it is -4.92%; for `CN(C)C(=O)C1(Oc2ccc(Cl)cc2)CCNCC1` it is 13.7%.

As for `CC(C)N1CCC(C(=O)N(C)C(C)c2ccon2)CC1` (centres undefined), the cytotoxicity at 10 µM was found to be 5.16%. In the case of `CSCCCN1CCN(c2ccc(Cl)cn2)CC1`, the cytotoxicity at 10 µM is -5.52%. For `COCC[C@]1(O)CCN(C(=O)CCn2c(C)cccc2=O)C[C@H]1C`, the cytotoxicity at 10 µM is 3.28%. For `COc1cccc(S(=O)(=O)NC(=O)COC2CCCCC2)c1`, the cytotoxicity at 10 µM was -0.502%.

Take `CCN(C(C)=O)c1nc(CN2CCCCC2Cn2cncn2)cs1` (centres undefined): the cytotoxicity at 10 µM was -5.4%. In the case of `CCn1cc(CN2CCCN(C(=O)CCc3nccs3)CC2)cn1`, the cytotoxicity at 10 µM is -2.53%.

For `CCOc1ccc(Cl)c(C(=O)N2CCN(c3ncccn3)CC2)n1`, the cytotoxicity at 10 µM was -1.9%. With `CC(=O)N1CCN(Cc2ccc(OCc3nccn3C)cc2)CC1`, the cytotoxicity at 10 µM is -2.68%.

Turning to `Cn1cnnc1C1CCCN(C(=O)NCc2ccccn2)C1` (centres undefined), the cytotoxicity at 10 µM was 2.83%. In the case of `O=C(NCCn1ccnc1)c1ccn(-c2ccccc2)n1` it was 0.449%. In the case of `CCOCC1CCCN(C(=O)NCc2ccc(-c3ccn[nH]3)cc2)C1` (centres undefined) it was -3.25%; in that of `CSC(C)C(=O)N1CCCN(c2ncccc2C#N)CC1` (centres undefined), -1.2%; in that of `Cc1ncc2c(n1)CN(CC(=O)Nc1nccs1)CC2`, -0.586%. The figure for `O=C(c1csc(C2CC2)n1)N1CCCC1Cn1cccn1` (centres undefined) is -5.53%; for `CCNc1cc2c(nn1)CCN(C(=O)CCc1c(C)noc1C)C2` it is -2.47%. Regarding `Cc1nn(C)c(C)c1C1CCCN1C(=O)c1ccc2nnc(C)n2c1` (centres undefined), the cytotoxicity at 10 µM is -12.2%. The figure for `CC(C)CC(C)N(C)C(=O)c1nc(S(C)(=O)=O)n2ccccc12` (centres undefined) is -9.24%; for `CS(=O)(=O)c1cccc(C(=O)N2CCCC(n3cccn3)C2)c1` (centres undefined) it is -8.77%; for `Cc1ncncc1C(=O)N1CCCC1c1c(C)nn(C)c1Cl` (centres undefined) it is -12.2%. In the case of `CC(C)C(C)NC(=O)Nc1ccc(F)c(C(N)=O)c1` (centres undefined) it was -6.54%. As to `CCc1nc(CN2CCCC(NCc3nnc(C4CC4)n3C)C2)no1` (centres undefined), the cytotoxicity at 10 µM is -2.97%.

On to `O=C(Nc1ccccc1OCC1CCCCO1)c1ccc(O)nc1` (centres undefined), for which the cytotoxicity at 10 µM turned out to be 5.41%. The figure for `CCCOCC(=O)N1CCCN(Cc2csc(CC)n2)CC1` is 3.78%; for `CCCc1ccc(OCCNCc2ccco2)c(OC)c1` it is -2.04%.

With `Cc1nnc(N2CCCC3(CN(Cc4ccc(C)s4)CCO3)C2)o1` (centres undefined), the cytotoxicity at 10 µM was -14.6%. For the compound `CCS(=O)(=O)N1CCC2(CN(c3ccsc3)C(=O)CN2C)C1` (centres undefined), the cytotoxicity at 10 µM amounted to 7.31%.

For the compound `COCCO[C@H]1CCN(C(=O)c2cccnc2)[C@H]1Cc1cnn(C)c1`, the cytotoxicity at 10 µM is 4%. With `Cc1occc1C(=O)N1CCC2(CCN(Cc3nccs3)C2)CC1`, the cytotoxicity at 10 µM was -12.5%.

In the case of `O=C(c1ccco1)N1C[C@H]2CCCN(Cc3nccs3)[C@H]2C1`, the cytotoxicity at 10 µM is 2.32%.

With `CCOCC1CN(Cc2csc(C)n2)Cc2nccn2C1` (centres undefined), the cytotoxicity at 10 µM came to 5.98%. In the case of `Cn1nnc2c1C(COCc1ccccn1)CN(C(=O)c1ccsc1)C2` (centres undefined) it was 13.6%; in that of `Fc1cnc(N2CCCC3(CN(Cc4ccncc4)CCO3)C2)nc1` (centres undefined), 3.34%. In the case of `O=C(NCCc1ccccc1)C1CCC(Cn2cnnn2)CC1` (centres undefined) it was 2.01%.
